Here are results for twelve compounds from ChEMBL document CHEMBL2203070, “1-(3,4,5-Trimethoxyphenyl)ethane-1,2-diyl esters, a novel compound class with potent chemoreversal activity” (Bioorg Med Chem Lett, 2012).

Series [1] can be described thus: Cytotoxicity against human KB cells assessed as cell viability at 10 ug/ml. The class given is cell-based. The settings on record: read-out: Activity.
A short description of series [2]: Cytotoxicity against human DU145 cells assessed as cell viability at 10 ug/ml. The following applies: read-out: Activity. The class given is cell-based, DU-145.
The nature of series [3]: Cytotoxicity against human KB cells assessed as cell viability at 10 uM after 72 hrs by SRB method relative to control. Format: cell-based. The settings on record: read-out: Activity. (In general: The SRB assay estimates cell density from bound dye.)
Series [4] in a line: Cytotoxicity against human KBVIN cells assessed as cell viability at 10 ug/ml. The class given is cell-based. The settings on record: read-out: Activity.
The nature of series [5]: Potentiation of paclitaxel-mediated cytotoxicity against human KBVIN cells assessed as cell viability at 10 uM after 72 hrs by SRB method relative to control. The class given is functional. The settings on record: read-out: Activity.
Series [6] relates to KB. The series can be described thus: Potentiation of paclitaxel-mediated cytotoxicity against human KB cells assessed as cell viability at 10 uM after 72 hrs by SRB method relative to control. The class given is functional. The following applies: read-out: Activity.
A short description of series [7]: Cytotoxicity against human KBVIN cells assessed as cell viability at 10 uM after 72 hrs by SRB method relative to control. Format: cell-based. The settings on record: read-out: Activity.
Series [8] in a line: Cytotoxicity against human A549 cells assessed as cell viability at 10 ug/ml. The following applies: read-out: Activity. Format: cell-based.
A short description of series [9]: Potentiation of paclitaxel-mediated cytotoxicity against human KBVIN cells assessed as reduction in paclitaxel IC50 at 10 uM after 72 hrs by SRB method relative to control. The class given is functional. The method in brief:
(§1)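 IC50 of paclitaxel, vincristine or doxorubicin measured in KBvin cells with and without 10 μM compound; reversal fold = IC50 (drug alone)/IC50 (drug + compound); mean ± SD of three independent experiments; verapamil as reference.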

Series [10] in a line: Potentiation of doxorubicin-mediated cytotoxicity against human KBVIN cells assessed as reduction in doxorubicin IC50 at 10 uM after 72 hrs by SRB method relative to control. Format: functional. The method in brief:
as §1

Series [11] is described as follows: Potentiation of vincristine-mediated cytotoxicity against human KBVIN cells assessed as reduction in vincristine IC50 at 10 uM after 72 hrs by SRB method relative to control. The class given is functional. The method in brief:
as §1

Series [12] relates to KBVIN. The settings on record: Homo sapiens.
Series [13] has as its target Multidrug resistance-associated protein 1 (Homo sapiens, UniProt P33527). Briefly: Inhibition of MRP-mediated Fluo3 efflux in human KBVIN cells at 10 uM incubated for 1 hr prior to Fluo3-addition measured after 2 hrs by fluorescence microscopic analysis. The class given is cell-based. The gist of the method: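 KB or KBvin cells pretreated 1 h with compound or DMSO, then Fluo-3 AM (fluorogenic MRP substrate) added for 2 h; intracellular Fluo-3 retention judged by fluorescence microscopy.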

A short description of series [14]: Potentiation of vincristine-mediated cytotoxicity against human KBVIN cells assessed as reduction in vincristine IC50 at 10 uM after 72 hrs by SRB method relative to verapamil. Format: functional. The method in brief: as §1

Sequence of Multidrug resistance-associated protein 1 (P33527 whole entry): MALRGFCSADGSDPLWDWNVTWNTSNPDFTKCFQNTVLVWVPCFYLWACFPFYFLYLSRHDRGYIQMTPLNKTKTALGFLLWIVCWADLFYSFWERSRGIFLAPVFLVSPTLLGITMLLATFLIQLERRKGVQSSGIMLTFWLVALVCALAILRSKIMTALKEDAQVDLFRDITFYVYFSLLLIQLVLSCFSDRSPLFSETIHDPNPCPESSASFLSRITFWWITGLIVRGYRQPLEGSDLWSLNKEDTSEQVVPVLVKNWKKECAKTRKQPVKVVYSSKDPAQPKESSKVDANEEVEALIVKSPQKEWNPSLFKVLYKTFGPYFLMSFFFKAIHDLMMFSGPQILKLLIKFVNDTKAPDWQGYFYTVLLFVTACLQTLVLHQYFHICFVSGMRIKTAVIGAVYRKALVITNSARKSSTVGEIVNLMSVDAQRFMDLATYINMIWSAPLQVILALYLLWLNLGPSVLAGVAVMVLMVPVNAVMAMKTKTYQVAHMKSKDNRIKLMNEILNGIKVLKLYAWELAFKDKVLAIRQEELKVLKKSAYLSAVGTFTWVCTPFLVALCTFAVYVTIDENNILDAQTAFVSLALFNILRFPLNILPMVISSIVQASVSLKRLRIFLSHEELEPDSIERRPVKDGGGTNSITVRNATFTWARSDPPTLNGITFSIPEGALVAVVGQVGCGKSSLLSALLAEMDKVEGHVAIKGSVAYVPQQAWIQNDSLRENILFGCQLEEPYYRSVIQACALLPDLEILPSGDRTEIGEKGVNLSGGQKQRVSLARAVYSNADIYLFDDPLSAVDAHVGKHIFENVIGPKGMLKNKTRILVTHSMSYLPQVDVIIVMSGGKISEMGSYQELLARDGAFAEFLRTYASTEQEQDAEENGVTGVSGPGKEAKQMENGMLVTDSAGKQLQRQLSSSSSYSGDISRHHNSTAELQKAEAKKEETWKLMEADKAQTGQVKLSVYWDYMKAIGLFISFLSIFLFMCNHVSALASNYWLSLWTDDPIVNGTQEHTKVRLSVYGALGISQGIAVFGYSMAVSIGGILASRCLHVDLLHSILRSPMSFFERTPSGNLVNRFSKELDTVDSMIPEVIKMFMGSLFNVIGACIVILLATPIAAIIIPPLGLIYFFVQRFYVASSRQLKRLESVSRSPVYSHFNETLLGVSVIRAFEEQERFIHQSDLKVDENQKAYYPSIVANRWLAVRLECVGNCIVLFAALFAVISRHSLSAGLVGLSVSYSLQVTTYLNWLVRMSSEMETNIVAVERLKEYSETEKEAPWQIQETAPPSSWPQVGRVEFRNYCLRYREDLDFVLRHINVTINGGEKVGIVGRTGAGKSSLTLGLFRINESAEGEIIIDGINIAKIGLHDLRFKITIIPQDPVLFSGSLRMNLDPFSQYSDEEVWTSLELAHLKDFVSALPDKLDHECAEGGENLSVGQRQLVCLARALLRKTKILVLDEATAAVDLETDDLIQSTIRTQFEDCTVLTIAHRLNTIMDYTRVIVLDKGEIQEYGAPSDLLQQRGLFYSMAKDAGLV

As to `C/C=C/C(=O)OCC(OC(=O)CCCCCCCCCCC)c1cc(OC)c(OC)c(OC)c1` (stereo not given), the viability at 10 ug/ml in series [1] is 76.2%; in [2] it was 41.9%; in [4], 41.1%; in [8] it was 51.1%. The viability at 72 h, 10 µM in series [3] stood at 91.1%; in [7], 79.9%. Also, the viability at 10 µM is 44% in series [5] and 83.9% in series [6].

With `COc1cc(C(COC(C)=O)OC(C)=O)cc(OC)c1OC` (stereo not given), the viability at 10 ug/ml in series [1], in [2], in [4] and in series [8] was greater than 80% each time. Moreover, the viability at 72 h, 10 µM in series [3] came to 98%; in series [7] it was 91.5%. Also, the viability at 10 µM in series [5] was 92%; in series [6], 96%.

Turning to `C/C=C/C=C/C(=O)OCC(OC(=O)/C=C/C=C/C)c1cc(OC)c(OC)c(OC)c1` (stereo not given), the viability at 10 ug/ml in series [1] came to 74.7%; in series [2] it was 40.8%; in [4], 50.1%; in series [8], 49.6%. Also, the viability at 72 h, 10 µM in series [3] came out at 91.2%; in [7] it was 81.5%. Also, the viability at 10 µM in series [5] is 31.3%; in [6] it was 76.8%.

Turning to `COc1ccc(CCN(C)CCCC(C#N)(c2ccc(OC)c(OC)c2)C(C)C)cc1OC` (stereo not given) [VERAPAMIL], the “fold change (FC)” value in series [9] came to 72; in series [10] it was 6; in [11] it was 97.

As for `COc1cc(C(O)CO)c(I)c(OC)c1OC` (stereo not given), the viability at 10 ug/ml in series [1], in series [2], in series [4] and in [8] was greater than 80% throughout. For the same compound, the viability at 72 h, 10 µM in series [3] stood at 95.1%; in series [7], 90%. Also, the viability at 10 µM in series [5] turned out to be 91.8%; in series [6], 97%.

On to `COc1cc(C(=O)OCC(O)c2cc(OC)c(OC)c(OC)c2I)cc(OC)c1OC` (stereo not given), for which the viability at 10 ug/ml in [1], in [2], in series [4] and in series [8] was greater than 80% in each case. The “fold change (FC)” value was 164 in series [9], 51 in series [10] and 798 in [11]. In addition, the viability at 72 h, 10 µM was 77% in series [3] and 83.3% in series [7]. Further, the Flu intensity in series [12] is 226. The values for the viability at 10 µM in series [5] and in series [6] were 0% and 75.7%, respectively.

Consider `COc1cc(C(=O)OCC(O[Si](C)(C)C(C)(C)C)c2cc(OC)c(OC)c(OC)c2)cc(OC)c1OC` (stereo not given), for which the viability at 10 ug/ml in [1], in series [2], in series [4] and in [8] was greater than 80% each time. Further, the “fold change (FC)” value worked out at 216 in series [9], 79 in series [10] and 1684 in [11]. For the same compound, the viability at 72 h, 10 µM came out at 83.9% in series [3] and 74.3% in series [7]. In addition, the Flu intensity in series [12] amounted to 184. The “inhibition (INH)” value in [13] is given as “Active”. The results for the viability at 10 µM in [5] and in series [6] were 12.3% and 70.3%, respectively.

As to `COc1cc(C(=O)OCC(OC(=O)c2cc(OC)c(OC)c(OC)c2)c2cc(OC)c(OC)c(OC)c2I)cc(OC)c1OC` (stereo not given), the viability at 10 ug/ml in [1] was 75.4%; in series [2] it was 46.6%; in series [4], 47%; in [8], 56.2%. Also, the “fold change (FC)” value in series [14] is listed as 340; in series [9], 141; in series [10] it was 156; in series [11], 2285. Moreover, the viability at 72 h, 10 µM in series [3] was found to be 84.2%; in series [7], 87.1%. In [12], this compound showed a Flu intensity of 456. For the same compound, the “inhibition (INH)” value in series [13] was “Not Active”. Also, the viability at 10 µM in series [5] worked out at 0%; in series [6] it was 73.7%.

With `COc1cc(C(O)COC(=O)C2CCCCC2)cc(OC)c1OC` (stereo not given), the viability at 10 ug/ml in series [1], in [2], in series [4] and in series [8] was greater than 80% throughout. Further, the viability at 72 h, 10 µM came out at 98.9% in [3] and 110% in series [7]. The viability at 10 µM in [5] came out at 103%; in series [6], 96.7%.

Consider `COc1ccc(/C=C/C(=O)OCC(OC(=O)/C=C/c2ccccc2)c2cc(OC)c(OC)c(OC)c2I)cc1OC` (stereo not given), for which the viability at 10 ug/ml in series [1], in series [2], in series [4] and in series [8] was greater than 80% throughout. Further, the “fold change (FC)” value in series [9] came to 166; in series [10], 23; in [11] it was 620. Besides, the viability at 72 h, 10 µM amounted to 85.9% in [3] and 95.3% in series [7]. The compound further showed a Flu intensity in series [12] of 414. The viability at 10 µM came to 0% in [5] and 76.5% in series [6].

Take `COc1cc(C(=O)OCC(O[Si](C)(C)C(C)(C)C)c2cc(OC)c(OC)c(OC)c2I)cc(OC)c1OC` (stereo not given): the viability at 10 ug/ml in [1] was 26.1%; in [2], 0%; in [4], 36.7%; in [8], 37%. In addition, the viability at 72 h, 10 µM in [3] was 64.2%; in series [7], 41%. The viability at 10 µM in [5] stood at 19.6%; in [6], 58%.

Regarding `COc1cc(C(O)CO)cc(OC)c1OC` (stereo not given), the viability at 10 ug/ml in series [1], in [2], in [4] and in [8] was greater than 80% each time. The viability at 72 h, 10 µM in series [3] was determined as 101%; in series [7] it was 92.4%. Besides, the viability at 10 µM in series [5] turned out to be 99%; in [6], 96.8%.
